Published values of several laboratories.
Each line is one published result; the experiments were not run side by side. pIC50: −log10 of the molar value.
Observed: cell growth or viability

For `O=C(Nc1ccc(Cl)cc1)Nc1cccc(-c2cn(Cc3ccc(Br)cc3)nn2)c1`, the viability was 86.8% (MCF7; CCK-8; 50 µM; 72 h).
The pIC50 of `N.N.[Cl][Pt][Cl]` is reported as 5.70 (MCF7; MTT; 48 h).
With `O=C1CCP(=S)(c2ccccc2)CC1` the pIC50 was 5.20 (SW-620; MTT; 72 h).
`O=C(NCc1ccccc1)c1cn(Cc2ccc(C(F)(F)F)cc2)c2ccc(Oc3ccccc3)cc2c1=O` has a pIC50 of 5.03 (MCF7; MTT; 24 h).
`CC(C)C[C@@H](NC(=O)[C@H](C)NC(=O)CNC(=O)[C@@H](NC=O)C(C)C)C(=O)N[C@@H](C)C(=O)N[C@@H](C(=O)N[C@H](C(=O)N[C@@H](C(=O)N[C@@H](Cc1c[nH]c2ccccc12)C(=O)N[C@H](CC(C)C)C(=O)N[C@@H](Cc1cccc2[nH]ccc12)C(=O)N[C@H](CC(C)C)C(=O)N[C@@H](Cc1c[nH]c2ccccc12)C(=O)N[C@H](CC(C)C)C(=O)N[C@@H](Cc1c[nH]c2ccccc12)C(=O)NCCO)C(C)C)C(C)C)C(C)C` has a GI50 of 0.0684 µM (MCF7; SRB; 48 h).
`O=C(NCc1ccc(O)cc1)c1cn(Cc2ccc(F)cc2)c2ccc(Oc3ccccc3)cc2c1=O` gave a pIC50 of less than 3.30 (MCF7; MTT; 24 h).
The GI50 of `CC(C)C[C@@H](NC(=O)[C@H](C)NC(=O)CNC(=O)[C@@H](NC=O)C(C)C)C(=O)N[C@@H](C)C(=O)N[C@@H](C(=O)N[C@H](C(=O)N[C@@H](C(=O)N[C@@H](Cc1c[nH]c2ccccc12)C(=O)N[C@H](CC(C)C)C(=O)N[C@@H](Cc1ccc2[nH]ccc2c1)C(=O)N[C@H](CC(C)C)C(=O)N[C@@H](Cc1c[nH]c2ccccc12)C(=O)N[C@@H](C(=O)N[C@@H](Cc1c[nH]c2ccccc12)C(=O)NCCO)C(C)C)[C@H](C)O)C(C)C)C(C)C` is reported as 0.878 µM (MCF7; SRB; 48 h).
The pIC50 of `O=C1CCP(c2ccccc2)CC1` is reported as 4.13 (SW-620; MTT; 72 h).
For `CC[C@H](C)[C@H](NC(=O)[C@H](CCCCN)NC(=O)[C@H](CCCCN)NC(=O)[C@H](CC(C)C)NC(=O)[C@H](CCCCN)NC(=O)[C@H](CCCCN)NC(=O)[C@H](Cc1ccccc1)NC(=O)[C@H](Cc1ccccc1)NC(=O)[C@H](CCCNC(=N)N)NC(=O)[C@H](CCCNC(=N)N)NC(=O)[C@@H](NC(=O)[C@H](CCCCN)NC(=O)[C@H](CCCNC(=N)N)NC(=O)[C@@H](NC(=O)[C@@H](N)Cc1ccc(O)cc1)[C@@H](C)CC)[C@@H](C)CC)C(=O)N[C@@H](CC(C)C)C(=O)N[C@@H](CCCCN)C(=O)N[C@@H](CCCCN)C(N)=O`, the pIC50 was less than 4.70 (SAOS-2; resazurin).
For `CC(C)C[C@@H](NC(=O)[C@H](C)NC(=O)CNC(=O)[C@@H](NC=O)C(C)C)C(=O)N[C@@H](C)C(=O)N[C@@H](C(=O)N[C@H](C(=O)N[C@@H](C(=O)N[C@@H](Cc1c[nH]c2ccccc12)C(=O)N[C@H](CC(C)C)C(=O)N[C@@H](Cc1cccc2cc[nH]c12)C(=O)N[C@H](CC(C)C)C(=O)N[C@@H](Cc1c[nH]c2ccccc12)C(=O)N[C@H](CC(C)C)C(=O)N[C@@H](Cc1c[nH]c2ccccc12)C(=O)NCCO)C(C)C)C(C)C)C(C)C`, the GI50 was 0.0365 µM (MCF7; SRB; 48 h).
